# Source: PubChem BioAssay (The Scripps Research Institute Molecular Screening Center)
# Rows were chosen to be rich in hits. Some 1.5% of all compounds tested hit in one or more screens of this group.
# CHRM4 PAM = human M4 muscarinic receptor positive allosteric modulators, primary screen, CHO-K1 cells, Fluo-8 calcium fluorescence. Muscarinic acetylcholine receptor M4 (Homo sapiens), P08173. CHO-K1 hM4/Gqi5, ACh EC20; 0% = ACh EC20, 100% = maximal ACh. activation, % at 3 µM. hit rate 0.4% among 360,000. AID 624126, 2012;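 active = activation above its plate's cutoff, the mean activation of sample wells plus 3 SD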
# V1aR counter = agonists of human V1a receptor, primary screen, counter-screen for OXTR agonist project, fluorescence, CHO-V1R cells | Vasopressin V1a receptor (Homo sapiens), P37288 | Fluo-8 calcium fluorescence, agonist mode; 0% DMSO, 100% 3 nM vasopressin | activation, % at 3 µM | hit rate 0.25% among 320,000 | AID 2797, 2010;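 active = activation above the mean activation of all tested compounds plus 3 SD, per screening run, cut at about 20% in these data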;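 also: signal is peak over basal fluorescence ratio across a 100 second FLIPR read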
# M4 ag = human M4 muscarinic receptor agonists, primary screen, CHO-K1 cells, Fluo-8 calcium fluorescence; Muscarinic acetylcholine receptor M4 (Homo sapiens), P08173; CHO-K1 hM4/Gqi5; vehicle 0%, full acetylcholine response 100%; activation, % at 3 µM; hit rate 0.14% among 360,000;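 active = activation above the run mean over all test wells plus 3 SD, cut at about 32% in these data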;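 also: peak over basal fluorescence ratio per well then scaled between controls; 0% = DMSO wells and 100% = acetylcholine at EC100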
# OXTR ag = human OXTR agonists, primary screen, fluorescence, CHO-OTR cells, Fluo-8 calcium | Fluo-8 calcium fluorescence; normalized: DMSO 0%, oxytocin 100% | activation, % at 3 µM | hit rate 0.32% among 320,000;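 active = activation above the mean of all tested compounds plus 3 SD, cutoff set per screening run, cut at about 20% in these data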;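 also: peak over basal fluorescence ratio from a 100 s FLIPR kinetic read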
# Target sequence (P30559 whole entry, looked up): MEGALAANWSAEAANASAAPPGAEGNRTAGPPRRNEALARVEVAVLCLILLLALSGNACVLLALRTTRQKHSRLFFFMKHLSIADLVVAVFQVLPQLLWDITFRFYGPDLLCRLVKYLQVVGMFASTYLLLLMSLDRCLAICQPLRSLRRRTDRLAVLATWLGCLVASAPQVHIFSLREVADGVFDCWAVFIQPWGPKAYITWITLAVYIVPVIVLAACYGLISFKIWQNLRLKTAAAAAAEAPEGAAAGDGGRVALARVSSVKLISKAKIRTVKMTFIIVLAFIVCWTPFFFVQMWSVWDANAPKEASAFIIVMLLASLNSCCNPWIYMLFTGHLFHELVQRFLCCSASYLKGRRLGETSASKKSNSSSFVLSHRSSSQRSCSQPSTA
# M4 antag = human M4 muscarinic receptor antagonists, primary screen, CHO cells, Fluo-8 calcium fluorescence | AID 624125, 2012 | CHO-hM4 cells, ACh EC80 | hit rate 0.73% among 360,000 | inhibition, % at 3 µM;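 active = inhibition above its plate's cutoff, the mean inhibition of sample wells plus 3 SD, cut at about 27% in these data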;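 also: 0% = acetylcholine EC80 with DMSO and 100% = DMSO without agonist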
# OXTR potentiator = human OXTR potentiators, primary screen, fluorescence, CHO-OTR cells, Fluo-8 calcium; Fluo-8 calcium fluorescence, potentiator mode; 0% = oxytocin EC15, 100% = EC100; AID 2445, 2010; hit rate 0.061% among 320,000; Oxytocin receptor (Homo sapiens), P30559; activation, % at 3 µM;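 active = activation above that plate's cutoff, the mean activation of tested compounds plus 3 SD, cut at about 6.6% in these data, passing the limit was not always enough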;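 also: 100% uses oxytocin at 75 nM as the full agonist control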
#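 assay system = CHO-OTR cells, human receptor | schedule = compound 6 min at room temperature before oxytocin, 100 s read | detection = Fluo-8 intracellular calcium fluorescence, ex 470-495, em 515-575 nm | evaluation = normalized max/min fluorescence ratio, % activation | control set = EC15 oxytocin alone as 0%, 75 nM oxytocin (EC100) as 100%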
# An asterisk follows results filed as active; / = not tested or not shown.
SMILES,CHRM4 PAM,V1aR counter,M4 ag,OXTR ag,M4 antag,OXTR potentiator
O=C(NNC(=O)C(c1ccccc1)c1ccccc1)c1cccs1,-2,2,3,0,-1,-2
CCN(c1ccccc1)S(=O)(=O)c1ccc(C(=O)NC2CCN(Cc3ccccc3)CC2)cc1,-12,15,25,17,46*,-10
CC[C@H](C)[C@H]1CNC(=S)N1CC1CCN(CCC(C)(C)C)CC1,2,/,1,/,8,/
CC(C)n1nc(C(=O)OCC(=O)N2CC(=O)Nc3ccccc32)c2ccccc2c1=O,20*,0,2,-2,-17,-19
O=c1cc2oc3cc(O)c(O)cc3c(-c3ccccc3O)c-2cc1O,-10,/,24,/,5,/
CCOc1cc(CNCCc2ccc(S(N)(=O)=O)cc2)cc(Cl)c1OCc1ccccc1,-5,22*,30,37*,46*,-14
O=C(Nc1ccc2cccnc2c1)c1ccc(Br)cc1,15*,1,-2,-2,-18,-20
Cc1sc(N)nc1-c1c(C)n(C)c2ccccc12,3,/,0,/,-2,/
CCOC(=O)c1c(NC(=O)CN2CCCc3ccccc32)sc(C)c1CC,1,0,0,0,-11,-5
O=C(c1ccc2c(=O)n3c(nc2c1)CCCCC3)N1CCN(c2ccccc2)CC1,-10,-2,2,0,-7,1
Cc1ccc(NC(=O)CCC(=O)NNC(=O)COc2ccc([N+](=O)[O-])cc2)cc1C,18*,0,2,-1,-6,-6
Cc1ccc(OCC(=O)Nc2ccc(S(=O)(=O)N(C)C3CCN(C)CC3)cc2)c(C)c1,-1,8,4,8,-1,-5
CC(C)(C)c1nnc(N/N=C/c2cc(Br)ccc2O)n(N)c1=O,-31,6,29,4,34*,-9
O=C(NCCCO)c1nnc(Cc2c(F)cccc2Cl)o1,29*,0,1,1,-8,-5
C=CC[C@@H](CC(=O)N(CCO)Cc1ccccc1)C(=O)NC[C@H](OC(=O)[C@@H](CC=C)Cc1ccc(F)cc1)c1ccccc1,-10,4,27,3,30*,-9
COc1ccc(NC(=O)C2CCC(C)(C(=O)O)C2(C)C)cc1 (stereo unspecified),2,0,1,0,28*,3
Cc1ccc(O)c(NC(=O)c2ccc3c(c2)C(=O)N(Cc2ccco2)C3=O)c1,-1,0,4,1,3,-5
CCc1ccc(-c2csc(NC(=O)C3CC(=O)N(c4ccc5c(c4)OCCO5)C3)n2)cc1 (stereo unspecified),30*,2,5,1,-3,-1
C[C@@H]1CCCCO[C@H](CN(C)S(=O)(=O)c2cn(C)cn2)[C@@H](C)CN([C@H](C)CO)C(=O)c2cc(NC(=O)c3ccncc3)ccc2O1,18*,/,0,/,-32,/
COc1cc2c(cc1NC(=O)CN1CCN(S(=O)(=O)c3ccc(C)cc3)CC1)oc1ccccc12,22*,4,1,0,-8,-16
O=C(Nc1ccccc1C(F)(F)F)C(O)(c1ccccc1)C1CCCCC1 (stereo unspecified),10,-1,1,-1,-7,-8
N#CC1=C(N)Oc2cc(O)c(Cl)cc2C1c1ccccc1F (stereo unspecified),-6,18,10,25*,4,-12
CCOC(=O)C1CCC(CNCc2ccccc2C)CC1 (stereo unspecified),-24,0,2,0,34*,-5
CCC12CSc3nc(Cl)ccc3N1C(=O)C(=O)N2C (stereo unspecified),-1,/,0,/,9,/
Cc1noc(C)c1S(=O)(=O)NC(=O)C1(C)CCN1C(=O)Cc1ccc(-c2ccccc2)cc1 (stereo unspecified),-3,/,1,/,-4,/
Cc1ccc(S(=O)(=O)N2CCN(C(=O)COC(=O)c3ccccc3OC(F)F)CC2)c(C)c1,-6,/,15,/,-8,/
O=C(/C=C/c1cccc(Cl)c1)c1ccc([N+](=O)[O-])o1,-5,1,5,1,29*,1
